# Reference: ChEMBL document CHEMBL3091284, “Hygrocins C-G, cytotoxic naphthoquinone ansamycins from gdmAI-disrupted Streptomyces sp. LZ35” (J Nat Prod, 2013)
# Active and inactive are the calls of the source. The rule behind the calls is not given here.
# Tests used:
# Format in all cases: functional, cell-based
# [1] = Cytotoxicity against human MDA-MB-431 cells by MTT assay
# How it was run: (§1)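 MTT viability/proliferation assay on human cancer lines (breast MDA-MB-431, prostate PC3, alveolar basal epithelial A549, colorectal SW620, hepatocellular HepG2). Compounds tested up to a maximum of 10 μM, with activity judged relative to control and IC50 derived. Cisplatin at 5 μg/mL served as positive control.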
# [2] = tested on: PC-3; assay: Cytotoxicity against human PC3 cells by MTT assay; how it was run: as §1
# [3] = tested on: PC-3; assay: Cytotoxicity against human PC3 cells assessed as growth inhibition up to 10 uM by MTT assay; how it was run: as §1
# [4] = species on record: Homo sapiens; assay: Cytotoxicity against human MDA-MB-431 cells assessed as growth inhibition up to 10 uM by MTT assay; how it was run: as §1
# [5] = tested on: SW-620; assay: Cytotoxicity against human SW620 cells assessed as growth inhibition up to 10 uM by MTT assay; how it was run: as §1
# [6] = tested on: A549; assay: Cytotoxicity against human A549 cells assessed as growth inhibition up to 10 uM by MTT assay; how it was run: as §1
# [7] = tested on: HepG2; assay: Cytotoxicity against human HepG2 cells assessed as growth inhibition up to 10 uM by MTT assay; how it was run: as §1
SMILES,IC50 [1] [µM],IC50 [2] [µM],growth inhibition (GI) [3],growth inhibition (GI) [4],growth inhibition (GI) [5],growth inhibition (GI) [6],growth inhibition (GI) [7]
CC[C@@H]1/C=C/[C@H](O)[C@H](C)OC(=O)/C(C)=C\[C@H]2C(=O)NC3=CC(=O)c4c(cc(C)c(O)c4C(=O)CC1)[C@@]32O,0.5,1.9,–,–,–,–,–
CCC1/C=C/[C@H](O)[C@H](C)OC(=O)[C@@]2(C)C=CC(=O)NC3=C2C(=O)c2c(cc(C)c(O)c2C(=O)CC1)C3=O (stereo partly specified),–,–,inactive,inactive,inactive,inactive,inactive
CCC1/C=C/[C@H](C(C)O)OC(=O)[C@@]2(C)C=CC(=O)NC3=C2C(=O)c2c(cc(C)c(O)c2C(=O)CC1)C3=O (stereo partly specified),–,–,inactive,inactive,inactive,inactive,inactive
CC[C@@H]1/C=C/[C@H](O)[C@H](C)OC(=O)/C(C)=C\[C@@H]2C(=O)NC3=CC(=O)c4c(cc(C)c(O)c4C(=O)CC1)[C@@]32O,3,5,–,–,–,–,–
CC[C@@H]1/C=C/[C@H](O)[C@H](C)OC(=O)/C(C)=C/[C@@H]2C(=O)NC3=CC(=O)c4c(cc(C)c(O)c4C(=O)CC1)[C@@]32O,–,–,inactive,inactive,inactive,inactive,inactive
CC[C@@H]1/C=C/[C@H](C(C)O)OC(=O)/C(C)=C\[C@H]2C(=O)NC3=CC(=O)c4c(cc(C)c(O)c4C(=O)CC1)[C@@]32O (stereo partly specified),3.3,4.5,–,–,–,–,–
